Experimental data as given in paper PMC9382716 (Biochemistry, 2021).
Like-named read-outs stand apart in the source and are kept apart here.

Legend:
[1] = target: T1, Drosophila melanogaster HhC (Drosophila melanogaster, UniProt Q02936); experiment: Cholesterolysis kinetics; type: biochemical; conditions: C−H−Y
T1 sequence (Q02936 258-471 limits assumed): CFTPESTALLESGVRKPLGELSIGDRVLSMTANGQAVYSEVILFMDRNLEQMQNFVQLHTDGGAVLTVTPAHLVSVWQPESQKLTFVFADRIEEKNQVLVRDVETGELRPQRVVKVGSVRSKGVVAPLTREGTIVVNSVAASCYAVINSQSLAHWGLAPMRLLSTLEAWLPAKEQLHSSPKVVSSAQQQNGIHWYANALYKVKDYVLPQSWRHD

HhC [2] = target: T2, HhC (Drosophila melanogaster, UniProt Q02936); experiment: MS/MS mapping of tSP binding site on HhC/tSP adduct; conditions: product form of HhC, preliminary MS/MS
T2 sequence (Q02936 258-471 limits assumed): T1 sequence (Q02936 258-471 limits assumed)

HhC [3] = target: T2, HhC; type: binding; conditions: HhC 5 μM, tSP 10 μM, competitor 200 μM
Outline: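 HhC at 5 μM with diazirine-bearing sterol probe tSP and 50 μM azide-linked fluorophore. Saturating cholesterol or test compound added as competitor. UV photolysis. Labeling read by SDS-PAGE with fluorescent gel imaging. Coomassie stain for total HhC.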

[4] = target: T1, Drosophila melanogaster HhC; conditions: read-out: KM as HhC substrate; cited from earlier work

In the case of C#CCCCCOC(=O)CC[C@@H](C)[C@H]1CCC2C3CC4(N=N4)[C@H]4C[C@@H](O)CC[C@]4(C)C3CC[C@@]21C (stereo partly shown) [tSP], the “difference in kmax/KM compared with cholesterol” value [1] is reported as < 2 fold, the “kmax as HhC substrate” value ([1]; no inhibitor) is reported as 0.0042 s⁻¹ and the Km ([1]; read-out: KM as HhC substrate, no inhibitor) is reported as 6.8 µM. The “site of probe attachment on HhC” value (HhC [2]) was “EQLHSSPK (HhC residues 174−181)”.

For CC(C)CCC[C@@H](C)[C@H]1CC[C@H]2[C@@H]3CC=C4C[C@@H](O)CC[C@]4(C)[C@H]3CC[C@]12C [cholesterol], the “kmax as HhC substrate” value ([1]; no inhibitor) is listed as 0.0019 s⁻¹, the “effect on active-site photolabeling of HhC by tSP” value (HhC [3]) is listed as “competitively blocks” and the Km [4] is listed as 1.5 µM.
